Measured values: ChEMBL document CHEMBL3217723, “Optimizing PK properties of cyclic peptides: the effect of side chain substitutions on permeability and clearance()” (Medchemcomm, 2012)
*1 amine or outer side, *2 acyl side, *3 side chain or, on linkers, in order; H or OH if unused. Where a SMILES comes first, the peptide text is derived from it. [ ]: non-standard residue; d: D form. The star is where a group is joined. NMeAbu(4-morpholino) = CN[C@@H](CCN1CCOCC1)C(=O)O; X1 = CN([C@@H](CCN1CCCCC1)C(=O)[*:2])[*:1]; NMeW = CN[C@@H](Cc1c[nH]c2ccccc12)C(=O)O; NMeY = CN[C@@H](Cc1ccc(O)cc1)C(=O)O; NMeLys(Me) = CNCCCC[C@H](NC)C(=O)O; NMeD = CN[C@@H](CC(=O)O)C(=O)O; NMeL = CN[C@@H](CC(C)C)C(=O)O; dNMeL = CN[C@H](CC(C)C)C(=O)O; NMeS = CN[C@@H](CO)C(=O)O; NMeA = CN[C@@H](C)C(=O)O; Piperidide = C1CCN(*)CC1

Legend:
[1] = Intrinsic clearance in human liver microsomes by LC-MS/MS analysis; format: ADME; conditions: read-out: CLH
Procedure, shortened: (§1)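 Compound at 1 µM with liver microsomes (CYP 0.25 µM) in 0.1 M potassium phosphate, pH 7.4, at 37 °C. Final solvent was 0.975% acetonitrile and 0.025% DMSO. Mix prewarmed 5 min, then started with 1.3 mM NADPH; no-NADPH controls were run. Sampled at 0–60 min into acetonitrile and followed by LC-MS/MS for substrate loss. T1/2 was scaled to CLint by the well-stirred model.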

[2] = Lipophilicity, log D of the compound at pH 7.4 by shake-flask method; format: physicochemical; conditions: buffer
[3] = Terminal elimination half life in Wistar-Han rat at 5 mg/kg, po; format: ADME, organism-based; set-up: dose 5 mg/kg, route oral; conditions: in vivo, read-out: beta t1/2 (converted)
Procedure, shortened: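 Male Wistar-Hannover rats (230–250 g, n = 3), jugular-cannulated, were fasted overnight and dosed by oral gavage. Vehicle depended on compound: SEDDS/water or propylene glycol/sodium phosphate pH 7.4. Blood was collected at 0.083–24 h into K2EDTA and the plasma analyzed by LC-MS/MS. Terminal half-life came from the non-compartmental ln-concentration slope.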

[4] = AUC (0 to infinity) in male Wistar-Han rat at 1 mg/kg, iv; format: ADME, organism-based; set-up: time infinity, dose 1 mg/kg, route intravenous; conditions: plasma
[5] = Oral bioavailability in male Wistar-Han rat assessed as dose escapes hepatic metabolism; format: ADME, organism-based; conditions: in vivo
[6] = Terminal elimination half life in Wistar-Han rat at 1 mg/kg, iv; format: ADME, organism-based; set-up: dose 1 mg/kg, route intravenous; conditions: in vivo, read-out: beta t1/2 (converted)
[7] = Cmax in male Wistar-Han rat at 5 mg/kg, po; format: ADME, organism-based; set-up: dose 5 mg/kg, route oral; conditions: in vivo
Procedure, shortened: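 Jugular vein-cannulated male Wistar-Hannover rats (230-250 g), n = 3, fasted overnight and fed after the 4 h sample. Single oral dose in compound-specific vehicles (10% SEDDS:90% water, or propylene glycol with 20 mM sodium phosphate pH 7.4). Serial blood at 0.083–24 h into K2EDTA. Plasma protein-precipitated with internal standard and analysed by LC-MS/MS. Cmax read directly from individual concentration–time curves.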

[8] = Intrinsic clearance in rat liver microsomes by LC-MS/MS analysis; format: ADME; conditions: read-out: CLH; procedure, shortened: as §1
[9] = AUC (0 to infinity) in male Wistar-Han rat at 5 mg/kg, po; format: ADME, organism-based; set-up: time infinity, dose 5 mg/kg, route oral; conditions: plasma
Procedure, shortened: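 Jugular vein-cannulated male Wistar-Hannover rats (230-250 g), n = 3, fasted overnight and fed after the 4 h sample; oral dosing in the i.v. formulations, except the SEDDS formulation used 90% water. Serial blood 0.083–24 h, K2EDTA plasma, LC-MS/MS against standard curve; non-compartmental AUC0-∞ by linear trapezoid rule.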

[10] = Apparent permeability from apical to basolateral side in human Caco2 cells by LC-MS/MS analysis; format: ADME, cell-based; conditions: Caco-2
[11] = Volume of distribution at steady state in male Wistar-Han rat at 1 mg/kg, iv; format: ADME, organism-based; set-up: dose 1 mg/kg, route intravenous; conditions: in vivo, read-out: Vdss
[12] = Oral bioavailability in male Wistar-Han rat assessed as fraction of absorbed dose; format: ADME, organism-based; conditions: in vivo, read-out: Fabs
[13] = Plasma clearance in male Wistar-Han rat at 1 mg/kg, iv; format: ADME, organism-based; set-up: dose 1 mg/kg, route intravenous
[14] = Oral bioavailability in male Wistar-Han rat at 5 mg/kg; format: ADME, organism-based; conditions: in vivo
Procedure, shortened: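 Male Wistar-Hannover rats (230-250 g, cannulated; n = 3) fasted overnight, fed after the 4 h sample, and dosed orally in the i.v. formulations or 10% SEDDS:90% water. Serial blood sampled 0.083–24 h into K2EDTA. Plasma measured by LC-MS/MS against a standard curve. Cmax and Tmax read from individual profiles; F = oral AUC0-∞ relative to i.v. AUC0-∞.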

SMILES	CLint scaled [1]	logD [2]	further results
CC(C)C[C@@H]1NC(=O)[C@H](Cc2ccc(O)cc2)N(C)C(=O)[C@H]2CCCN2C(=O)[C@H](CC(C)C)NC(=O)[C@H](CC(=O)N2CCCCC2)N(C)C(=O)[C@@H](CC(C)C)N(C)C1=O (cyclo(L[dNMeL][NMeD](Piperidide)L[dP][NMeY]))	> 300 mL/min/kg	3.77	–
CC(C)C[C@@H]1NC(=O)[C@H](Cc2ccc(O)cc2)N(C)C(=O)[C@H]2CCCN2C(=O)[C@H](CC(C)C)NC(=O)[C@H](CC(C)C)N(C)C(=O)[C@@H](CC(C)C)N(C)C1=O (cyclo(L[dNMeL][NMeL]L[dP][NMeY]))	120 mL/min/kg	–	–
CC(C)C[C@@H]1NC(=O)[C@H](Cc2ccc(O)cc2)N(C)C(=O)[C@H]2CCCN2C(=O)[C@H](CC(C)C)NC(=O)[C@H](CCN2CCOCC2)N(C)C(=O)[C@@H](CC(C)C)N(C)C1=O (cyclo(L[dNMeL][NMeAbu(4-morpholino)]L[dP][NMeY]))	16 mL/min/kg	2.79	–
CNCCCC[C@H]1C(=O)N[C@@H](CC(C)C)C(=O)N2CCC[C@@H]2C(=O)N(C)[C@@H](Cc2ccc(O)cc2)C(=O)N[C@@H](CC(C)C)C(=O)N(C)[C@H](CC(C)C)C(=O)N1C (cyclo(L[dNMeL][NMeLys(Me)]L[dP][NMeY]))	9 mL/min/kg	0.723	–
CC(C)C[C@@H]1NC(=O)[C@H](Cc2ccc(O)cc2)N(C)C(=O)[C@H]2CCCN2C(=O)[C@H](CC(C)C)NC(=O)[C@H](CO)N(C)C(=O)[C@@H](CC(C)C)N(C)C1=O (cyclo(L[dNMeL][NMeS]L[dP][NMeY]))	80 mL/min/kg	2.61	half-life [3]: 2.82 h; AUC(0-inf) [4]: 282 ng·h/mL; Fh [5]: 14%; half-life [6]: 1.46 h; Cmax [7]: 9.86 ng/mL; CLint scaled [8]: 96 mL/min/kg; AUC(0-inf) [9]: 42.3 ng·h/mL; Papp A→B [10]: 3.3 ×10⁻⁶ cm/s; Vd [11]: 4.3 L/kg; Fa [12]: 14.5%; clearance [13]: 60.4 mL/min/kg; bioavailability [14]: 2.03%
CC(C)C[C@@H]1NC(=O)[C@H](Cc2ccc(O)cc2)N(C)C(=O)[C@H]2CCCN2C(=O)[C@H](CC(C)C)NC(=O)[C@H](Cc2c[nH]c3ccccc23)N(C)C(=O)[C@@H](CC(C)C)N(C)C1=O (cyclo(L[dNMeL][NMeW]L[dP][NMeY]))	56 mL/min/kg	4.07	–
CC(C)C[C@@H]1NC(=O)[C@H](Cc2ccc(O)cc2)N(C)C(=O)[C@H]2CCCN2C(=O)[C@H](CC(C)C)NC(=O)[C@H](C)N(C)C(=O)[C@@H](CC(C)C)N(C)C1=O (cyclo(L[dNMeL][NMeA]L[dP][NMeY]))	190 mL/min/kg	3.64	–
CC(C)C[C@@H]1NC(=O)[C@H](Cc2ccc(O)cc2)N(C)C(=O)[C@H]2CCCN2C(=O)[C@H](CC(C)C)NC(=O)[C@H](CCN2CCCCC2)N(C)C(=O)[C@@H](CC(C)C)N(C)C1=O (cyclo(L[dNMeL][X1]L[dP][NMeY]))	< 8 mL/min/kg	2.2	–
